This note sets out measurements from ChEMBL document CHEMBL1765042, “Utilization of nitrophenylphosphates and oxime-based ligation for the development of nanomolar affinity inhibitors of the Yersinia pestis outer protein H (YopH) phosphatase” (J Med Chem, 2011).

The subject of one series is Yersinia pestis. Put plainly: Antimicrobial activity against pgm, pla deficient Yersinia pestis CO92 infected in human peripheral blood monocytes assessed as inhibition of intracellular bacterial growth at 10 uM after 16 hrs. In kind it is functional, organism-based.
Series [1] deals with Secreted effector protein (Yersinia pestis, UniProt O68720). In words: Inhibition of Yersinia pestis outer protein H expressed in Escherichia coli after 15 to 20 mins. The procedure, abridged:
(§1)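 YopH PTPase domain (residues 164–468) expressed in E. coli. Buffer: 25 mM HEPES pH 7.0–7.6, 50 mM NaCl, 2.5 mM EDTA, 5 mM DTT plus 1 mM fresh DTT, with BSA, no detergent. Inhibitor DMSO dilutions ran 400 to 0.032 μM. Substrate was pNPP (10 mM stock), incubated 25 °C for 15–20 min. pNPP hydrolysis was measured colorimetrically and IC50 came from a Boltzmann sigmoidal fit.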

Series [2] can be described thus: Inhibition of Variola major virus phosphatase VH1. A digest of the protocol:
(§2)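 Recombinant phosphatases: Variola major VH1, human DUSP-14, and catalytic domains of DUSP-22, PTP1B and LAR. Each was assayed by the same spectrophotometric pNPP hydrolysis method as YopH (HEPES pH 7.0–7.6, NaCl, EDTA, DTT, BSA buffer; 25 °C, 15–20 min). IC50 came from a Boltzmann sigmoidal fit.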

Series [3] has as its target Secreted effector protein (Yersinia pestis) (UniProt O68720). Put plainly: Inhibition of Yersinia pestis outer protein H expressed in Escherichia coli after 15 to 20 mins in presence of 0.01% TX-100. The procedure, abridged: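 YopH PTPase domain (residues 164–468, E. coli-expressed) run in a parallel independent pNPP hydrolysis assay with 0.01% Triton X-100 added. Buffer: 25 mM HEPES pH 7.0–7.6, 50 mM NaCl, 2.5 mM EDTA, DTT, BSA. Inhibitor DMSO dilutions ran 400 to 0.032 μM, incubated 25 °C for 15–20 min. IC50 came from a Boltzmann sigmoidal fit.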

For series [4] the target is unchanged. Put plainly: Inhibition of Yersinia pestis outer protein H expressed in Escherichia coli after 15 to 20 mins in absence of 0.01% TX-100. A digest of the protocol: as §1
Series [5] concerns the target Tyrosine-protein phosphatase non-receptor type 1 (Homo sapiens, UniProt P18031). In words: Inhibition of human PTP1B. The procedure, abridged:
as §2

Series [6] concerns the target Receptor-type tyrosine-protein phosphatase F (Homo sapiens, UniProt P10586). In words: Inhibition of human leukocyte antigen related phosphatase. A digest of the protocol:
as §2

The target in series [7] is Dual specificity protein phosphatase 14 (Homo sapiens, UniProt O95147). Put plainly: Inhibition of human DUSP14. The procedure, abridged: as §2
Series [8] concerns the target Dual specificity protein phosphatase 22 (Homo sapiens, UniProt Q9NRW4). In words: Inhibition of human DUSP22. The procedure, abridged: as §2
A further series concerns J774. In words: Cytotoxicity against mouse J774 cells assessed as cell viability by measuring ATP level at < 100 uM after 40 hrs. In kind it is cell-based. Particulars: j774, 40 h. A digest of the protocol:
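J774 mouse macrophages, 5 × 10^5 cells/well, in Eagle's MEM with 4 mM L-glutamine, 4500 mg/L glucose and 7.5% FBS, at 37 °C, 5% CO2. Compound was diluted from a 10 mM DMSO stock to final 0.1–100 μM (1% DMSO in all wells) and cells were cultured 40 h. Viability was read as cellular ATP content.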

Substrate in series [9]: C/C=N/OCc1cc(OP(=O)(O)O)ccc1[N+](=O)[O-]
As to conditions: Yersinia pestis.

Substrate in series [10]: CC(C)(C)c1cc(OP(=O)(O)O)ccc1[N+](=O)[O-]
As to conditions: Yersinia pestis.

Substrate in series [11]: CC(C)(C)c1ccc(OP(=O)(O)O)c([N+](=O)[O-])c1
Particulars: Yersinia pestis.

Substrate in series [12]: Cc1cc([N+](=O)[O-])ccc1OP(=O)(O)O
As to conditions: Yersinia pestis.

Substrate in series [13]: Cc1cccc([N+](=O)[O-])c1OP(=O)(O)O
As to conditions: Yersinia pestis.

Substrate in series [14]: NOCc1cc(OP(=O)(O)O)ccc1[N+](=O)[O-]
Particulars: Yersinia pestis.

Substrate in series [15]: NOCc1ccc(OP(=O)(O)O)c([N+](=O)[O-])c1
As to conditions: Yersinia pestis.

Substrate in series [16]: O=[N+]([O-])c1cc(-c2ccccc2)ccc1OP(=O)(O)O
Particulars: Yersinia pestis.

Substrate in series [17]: O=[N+]([O-])c1ccc(OP(=O)(O)O)c(C2CCCCC2)c1
As to conditions: Yersinia pestis.

Substrate in series [18]: O=[N+]([O-])c1ccc(OP(=O)(O)O)cc1
Particulars: Yersinia pestis.

Substrate in series [19]: O=[N+]([O-])c1ccc(OP(=O)(O)O)cc1-c1ccccc1
As to conditions: Yersinia pestis.

Substrate in series [20]: O=[N+]([O-])c1cccc(C2CCCCC2)c1OP(=O)(O)O
As to conditions: Yersinia pestis.

Activity calls are given as the source filed them. The calls are words filed in the database; no cut-off is given here.

Dual specificity protein phosphatase 14, sequence (O95147 whole entry): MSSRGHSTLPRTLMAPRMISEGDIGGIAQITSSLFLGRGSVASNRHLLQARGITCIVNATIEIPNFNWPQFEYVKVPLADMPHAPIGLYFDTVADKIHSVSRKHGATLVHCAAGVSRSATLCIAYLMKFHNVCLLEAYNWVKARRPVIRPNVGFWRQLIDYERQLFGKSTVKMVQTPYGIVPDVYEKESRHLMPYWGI
Receptor-type tyrosine-protein phosphatase F, sequence (P10586 whole entry): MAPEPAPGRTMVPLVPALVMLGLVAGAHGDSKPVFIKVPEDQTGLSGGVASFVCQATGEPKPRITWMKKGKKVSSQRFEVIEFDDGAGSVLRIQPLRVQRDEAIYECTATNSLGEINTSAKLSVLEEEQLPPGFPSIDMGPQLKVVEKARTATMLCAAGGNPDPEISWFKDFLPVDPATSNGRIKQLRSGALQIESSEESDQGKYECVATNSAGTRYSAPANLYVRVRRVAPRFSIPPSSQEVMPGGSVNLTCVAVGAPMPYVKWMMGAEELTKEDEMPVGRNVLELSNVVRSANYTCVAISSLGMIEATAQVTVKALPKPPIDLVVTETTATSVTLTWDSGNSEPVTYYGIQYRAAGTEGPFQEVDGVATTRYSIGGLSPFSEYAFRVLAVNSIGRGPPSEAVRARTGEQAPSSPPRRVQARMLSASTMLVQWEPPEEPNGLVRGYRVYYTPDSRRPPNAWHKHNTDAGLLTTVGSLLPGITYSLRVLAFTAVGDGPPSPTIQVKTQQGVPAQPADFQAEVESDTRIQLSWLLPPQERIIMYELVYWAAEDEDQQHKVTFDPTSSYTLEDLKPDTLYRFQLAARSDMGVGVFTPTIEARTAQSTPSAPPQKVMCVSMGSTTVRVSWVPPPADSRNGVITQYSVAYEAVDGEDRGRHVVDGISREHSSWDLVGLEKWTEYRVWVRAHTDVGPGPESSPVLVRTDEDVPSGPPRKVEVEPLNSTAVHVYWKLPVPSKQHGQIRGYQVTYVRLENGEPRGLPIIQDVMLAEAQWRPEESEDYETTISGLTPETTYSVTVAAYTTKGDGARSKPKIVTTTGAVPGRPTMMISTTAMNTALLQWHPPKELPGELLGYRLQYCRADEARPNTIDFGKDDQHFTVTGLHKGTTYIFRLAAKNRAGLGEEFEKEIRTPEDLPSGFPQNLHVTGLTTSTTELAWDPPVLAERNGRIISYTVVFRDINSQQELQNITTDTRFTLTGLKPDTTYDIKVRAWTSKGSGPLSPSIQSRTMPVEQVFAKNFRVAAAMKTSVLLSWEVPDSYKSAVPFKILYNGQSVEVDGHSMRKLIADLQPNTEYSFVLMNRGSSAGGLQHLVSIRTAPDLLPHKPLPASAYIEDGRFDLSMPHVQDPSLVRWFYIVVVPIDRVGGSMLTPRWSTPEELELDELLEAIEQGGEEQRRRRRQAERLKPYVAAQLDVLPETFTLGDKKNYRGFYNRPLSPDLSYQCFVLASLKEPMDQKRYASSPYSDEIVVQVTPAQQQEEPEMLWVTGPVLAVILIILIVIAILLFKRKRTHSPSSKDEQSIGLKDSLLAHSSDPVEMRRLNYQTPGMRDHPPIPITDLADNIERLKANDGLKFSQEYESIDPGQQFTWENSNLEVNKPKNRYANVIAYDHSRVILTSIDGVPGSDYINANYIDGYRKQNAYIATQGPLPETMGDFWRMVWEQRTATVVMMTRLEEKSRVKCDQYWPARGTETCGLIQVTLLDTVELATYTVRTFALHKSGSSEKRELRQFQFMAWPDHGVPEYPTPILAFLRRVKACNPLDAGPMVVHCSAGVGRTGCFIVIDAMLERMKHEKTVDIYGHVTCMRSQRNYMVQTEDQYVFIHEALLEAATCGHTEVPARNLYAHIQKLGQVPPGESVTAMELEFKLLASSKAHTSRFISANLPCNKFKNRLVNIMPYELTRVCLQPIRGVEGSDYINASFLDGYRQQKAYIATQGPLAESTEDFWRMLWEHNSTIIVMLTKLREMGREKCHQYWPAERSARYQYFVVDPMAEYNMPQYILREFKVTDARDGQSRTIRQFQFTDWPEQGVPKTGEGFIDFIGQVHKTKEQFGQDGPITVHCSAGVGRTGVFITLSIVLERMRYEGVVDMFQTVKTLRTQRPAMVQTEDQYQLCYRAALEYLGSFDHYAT
Tyrosine-protein phosphatase non-receptor type 1, sequence (P18031 whole entry): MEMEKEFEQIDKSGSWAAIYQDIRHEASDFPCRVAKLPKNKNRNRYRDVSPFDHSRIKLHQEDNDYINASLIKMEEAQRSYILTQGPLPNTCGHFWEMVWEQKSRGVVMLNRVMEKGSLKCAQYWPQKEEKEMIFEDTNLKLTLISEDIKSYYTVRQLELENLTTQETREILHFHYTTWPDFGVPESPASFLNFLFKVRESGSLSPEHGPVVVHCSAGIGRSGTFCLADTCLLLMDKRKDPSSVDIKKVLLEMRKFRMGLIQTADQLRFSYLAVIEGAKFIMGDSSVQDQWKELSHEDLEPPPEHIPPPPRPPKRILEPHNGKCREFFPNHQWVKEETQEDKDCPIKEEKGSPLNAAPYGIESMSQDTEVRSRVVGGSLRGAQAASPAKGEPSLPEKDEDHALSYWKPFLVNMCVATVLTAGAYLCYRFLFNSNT
Dual specificity protein phosphatase 22, sequence (Q9NRW4 whole entry): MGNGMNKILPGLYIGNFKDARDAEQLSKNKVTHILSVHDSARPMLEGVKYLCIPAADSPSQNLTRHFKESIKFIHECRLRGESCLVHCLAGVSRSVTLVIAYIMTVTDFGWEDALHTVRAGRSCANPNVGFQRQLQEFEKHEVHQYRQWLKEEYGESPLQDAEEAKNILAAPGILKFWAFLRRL

Consider GENTAMICIN, for which the inhibition entry in the series with Yersinia pestis is “Active”.
As usually defined, the IC50 is the concentration at which inhibition is half-maximal. A low value points to higher potency. In the case of `O=P(O)(O)C(F)(F)c1cccc(-c2ccc(CO/N=C/c3ccc(CO)o3)cc2)c1`, in series [1], the IC50 was determined as 730 nM.
On the same count and under the same terms, to `O=P(O)(O)C(F)(F)c1cccc(-c2ccc(CO/N=C/c3ccco3)cc2)c1` belongs 1200 nM.
Still for that read-out and setting: to `O=P(O)(O)C(F)(F)c1cccc(-c2ccc(CO/N=C/c3ccoc3)cc2)c1` belongs 3690 nM.
In the case of `O=C(O)c1ccc(/C=N/OCc2ccc(-c3cccc(C(F)(F)P(=O)(O)O)c3)cc2)o1`, the IC50 in series [2] is over 400000 nM; in [1], 190 nM; in [5], 2230 nM; in series [6] it was over 400000 nM; in [7], over 400000 nM; in [8] it was over 400000 nM. Moreover, the inhibition result (in series [3]; in series [4]; in the series with Yersinia pestis) was “Active” throughout. Besides, the Activity entry with J774 was “Non-toxic”.
On to `Cc1ccc(/C=N/OCc2ccc(-c3cccc(C(F)(F)P(=O)(O)O)c3)cc2)o1`, for which, in series [1], the IC50 is 910 nM.

B1: Secreted effector protein (Yersinia pestis), O68720 (protein)
chain: MNLSLSDLHRQVSRLVQQESGDCTGKLRGNVAANKETTFQGLTIASGARESEKVFAQTVLSHVANVVLTQEDTAKLLQSTVKHNLNNYDLRSVGNGNSVLVSLRSDQMTLQDAKVLLEAALRQESGARGHVSSHSHSALHAPGTPVREGLRSHLDPRTPPLPPRERPHTSGHHGAGEARATAPSTVSPYGPEARAELSSRLTTLRNTLAPATNDPRYLQACGGEKLNRFRDIQCCRQTAVRADLNANYIQVGNTRTIACQYPLQSQLESHFRMLAENRTPVLAVLASSSEIANQRFGMPDYFRQSGTYGSITVESKMTQQVGLGDGIMADMYTLTIREAGQKTISVPVVHVGNWPDQTAVSSEVTKALASLVDQTAETKRNMYESKGSSAVGDDSKLRPVIHCRAGVGRTAQLIGAMCMNDSRNSQLSVEDMVSQMRVQRNGIMVQKDEQLDVLIKLAEGQGRPLLNS
For orientation: Km means the concentration of substrate that gives half-maximal velocity. Take B1: the Km is 170 µM in series [9]; 1140 µM in series [10]; 470 µM in series [11]; 650 µM in series [12]; “Not Active” in series [13]; 410 µM in series [14]. Also, the Km in [15] is 1130 µM; in series [16], 150 µM; in [17] it was 260 µM; in [18], 600 µM; in series [19] it was 80 µM; in [20] it was “Not Active”.
